Measured values from ChEMBL document CHEMBL1649165, “Activity profile in vitro of micafungin against Spanish clinical isolates of common and emerging species of yeasts and molds” (2009).

Legend:
Assay type in all cases: functional
Fusarium proliferatum = test: Antimicrobial activity against Fusarium proliferatum by broth microdilution method
Summary of the method: (§1)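 Clinical mould isolates, tested by broth microdilution using the AFST-EUCAST reference method for filamentous fungi. For echinocandins, the endpoint was the minimum effective concentration: the lowest drug concentration giving aberrant hyphal growth, read with an inverted microscope.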

Ustilago = test: Antimicrobial activity against Ustilago spp by broth microdilution method
Torulaspora delbrueckii = test: Antimicrobial activity against Candida coliculosa by broth microdilution method
Summary of the method: (§2)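 Clinical isolates from human patients, tested by broth microdilution using the AFST-EUCAST reference procedure for fermentative yeasts. The MIC was read per that reference method.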

Candida orthopsilosis = test: Antimicrobial activity against Candida orthopsilosis by broth microdilution method; details: Lodderomyces orthopsilosis; summary of the method: as §2
Aspergillus sclerotiorum = test: Antimicrobial activity against Aspergillus sclerotiorum by broth microdilution method; summary of the method: as §1
Hortaea werneckii = test: Antimicrobial activity against Hortaea werneckii by broth microdilution method
Geotrichum candidum = test: Antimicrobial activity against Galactomyces geotrichum by broth microdilution method
Aspergillus fumigatus = test: Antimicrobial activity against Aspergillus fumigatus by broth microdilution method; summary of the method: as §1
Yarrowia lipolytica = test: Antimicrobial activity against Yarrowia lipolytica by broth microdilution method
Candida albicans = test: Antimicrobial activity against Candida albicans by broth microdilution method; summary of the method: as §2
Acremonium sp. = test: Antimicrobial activity against Acremonium sp.by broth microdilution method; summary of the method: as §1
Aspergillus glaucus = test: Antimicrobial activity against Aspergillus glaucus by broth microdilution method; summary of the method: as §1
Lichtheimia corymbifera = test: Antimicrobial activity against Mycocladus corymbiferus by broth microdilution method
Summary of the method: (§3)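 Filamentous fungus clinical isolates tested by the AFST-EUCAST reference broth microdilution method for moulds. For echinocandins, the endpoint was the minimum effective concentration: the lowest drug concentration giving aberrant hyphal growth, read with an inverted microscope.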

[1] = tested on: Kazachstania pintolopesii; test: Antimicrobial activity against Candida pintolopesii by broth microdilution method; details: Arxiozyma pintolopesii; summary of the method: as §2
[2] = tested on: Cryptococcus deneoformans; test: Antimicrobial activity against Cryptococcus neoformans var. neoformans by broth microdilution method
Summary of the method: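 Clinical isolates of nonfermentative yeasts, tested by broth microdilution following EUCAST recommendations. The only change from that method was a minor modification to improve growth.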

Trichosporon inkin = test: Antimicrobial activity against Trichosporon inkin by broth microdilution method
Summary of the method: (§4)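 Nonfermentative yeast clinical isolates (Rhodotorula, Trichosporon) tested by broth microdilution. The EUCAST yeast recommendations were followed strictly, with one minor modification to improve growth. MIC was read as the endpoint.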

Penicillium = test: Antimicrobial activity against Penicillium spp. by broth microdilution method; summary of the method: as §3
Lomentospora prolificans = test: Antimicrobial activity against Scedosporium prolificans by broth microdilution method; summary of the method: as §3
[3] = tested on: Cladophialophora bantiana; test: Antimicrobial activity against Cladophialophora bantiana by broth microdilution method; summary of the method: as §1
Pichia norvegensis = test: Antimicrobial activity against Candida norvegensis by broth microdilution method; summary of the method: as §2
[4] = tested on: Meyerozyma guilliermondii; test: Antimicrobial activity against Candida guilliermondii by broth microdilution method; summary of the method: as §2
Trichosporon domesticum = test: Antimicrobial activity against Trichosporon mycotoxinivorans by broth microdilution method; details: Apiotrichum domesticum
Summary of the method: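 Spanish human clinical isolates were tested as nonfermentative yeasts by broth microdilution. The method strictly followed the EUCAST recommendations, with a minor modification to improve growth, and the read-out was the MIC.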

Saccharomyces cerevisiae = test: Antimicrobial activity against Saccharomyces cerevisiae by broth microdilution method
Nakaseomyces glabratus = test: Antimicrobial activity against Candida glabrata by broth microdilution method; summary of the method: as §2
Rhizopus arrhizus = test: Antimicrobial activity against Rhizopus oryzae by broth microdilution method; summary of the method: as §3
[Candida] zeylanoides = Antimicrobial activity against Candida zeylanoides by broth microdilution method; details: Dujonia zeylanoides; summary of the method: as §2
[Candida] inconspicua = Antimicrobial activity against Candida inconspicua by broth microdilution method; details: Pichia inconspicua; summary of the method: as §2
Exophiala jeanselmei = test: Antimicrobial activity against Exophiala jeanselmei by broth microdilution method
Kluyveromyces marxianus = test: Antimicrobial activity against Candida kefyr by broth microdilution method; summary of the method: as §2
Trichosporon jirovecii = test: Antimicrobial activity against Trichosporon jirovecii by broth microdilution method; details: Cutaneotrichosporon jirovecii; summary of the method: as §4
Wickerhamomyces anomalus = test: Antimicrobial activity against Candida pelliculosa by broth microdilution method; details: Hansenula anomala; summary of the method: as §2
Candida metapsilosis = test: Antimicrobial activity against Candida metapsilosis by broth microdilution method; details: Lodderomyces metapsilosis; summary of the method: as §2
Trichoderma = test: Antimicrobial activity against Trichoderma spp. by broth microdilution method; summary of the method: as §3
Aspergillus sydowii = test: Antimicrobial activity against Aspergillus sydowii by broth microdilution method; summary of the method: as §1
Aspergillus ochraceus = test: Antimicrobial activity against Aspergillus ochraceus by broth microdilution method; summary of the method: as §1
Scytalidium hyalinum = test: Antimicrobial activity against Scytalidium hyalinum by broth microdilution method; details: Neoscytalidium hyalinum; summary of the method: as §3
[5] = Antimicrobial activity against Hormographiella aspergillata by broth microdilution method; details: Coprinopsis cinerea; summary of the method: as §3
Phialemonium curvatum = test: Antimicrobial activity against Phialemonium curvatum by broth microdilution method; details: Thyridium curvatum; summary of the method: as §3
Candida tropicalis = test: Antimicrobial activity against Candida tropicalis by broth microdilution method; summary of the method: as §2

CCC(C)n1ncn(-c2ccc(N3CCN(c4ccc(OCC5COC(Cn6cncn6)(c6ccc(Cl)cc6Cl)O5)cc4)CC3)cc2)c1=O (stereo unspecified) [ITRACONAZOLE]
0.5 µg/mL: MIC50 (Ustilago) | MIC50 (Aspergillus sclerotiorum) | MIC50 (Geotrichum candidum) | MIC90 (Aspergillus fumigatus) | MIC50 (Yarrowia lipolytica) | MIC50 (Aspergillus glaucus) | MIC90 [2] | MIC50 (Penicillium) | MIC50 (Trichosporon domesticum) | MIC50 (Saccharomyces cerevisiae) | MIC50 (Trichosporon jirovecii) | MIC50 (Aspergillus sydowii) | MIC50 (Aspergillus ochraceus)
> 8 µg/mL: MIC50 (Fusarium proliferatum) | MIC90 (Fusarium proliferatum) | MIC90 (Ustilago) | MIC90 (Torulaspora delbrueckii) | MIC90 (Candida orthopsilosis) | MIC90 (Aspergillus sclerotiorum) | MIC90 (Hortaea werneckii) | MIC90 (Yarrowia lipolytica) | MIC50 (Acremonium sp.) | MIC90 (Acremonium sp.) | MIC90 (Aspergillus glaucus) | MIC90 (Lichtheimia corymbifera) | MIC90 [1] | MIC90 (Penicillium) | MIC50 (Lomentospora prolificans) | MIC90 (Lomentospora prolificans) | MIC90 [3] | MIC90 (Pichia norvegensis) | MIC90 [4] | MIC90 (Trichosporon domesticum) | MIC90 (Rhizopus arrhizus) | MIC90 ([Candida] zeylanoides) | MIC90 ([Candida] inconspicua) | MIC90 (Exophiala jeanselmei) | MIC90 (Trichosporon jirovecii) | MIC90 (Wickerhamomyces anomalus) | MIC90 (Candida metapsilosis) | MIC50 (Trichoderma) | MIC90 (Trichoderma) | MIC90 (Aspergillus sydowii) | MIC90 (Aspergillus ochraceus) | MIC90 (Scytalidium hyalinum) | MIC50 [5] | MIC90 [5] | MIC50 (Phialemonium curvatum) | MIC90 (Phialemonium curvatum)
0.02 µg/mL: MIC50 (Candida albicans) | MIC50 (Kluyveromyces marxianus) | MIC50 (Candida tropicalis)
4 µg/mL: MIC50 (Rhizopus arrhizus)
0.12 µg/mL: MIC50 (Torulaspora delbrueckii) | MIC50 (Candida orthopsilosis) | MIC50 (Hortaea werneckii) | MIC50 [1] | MIC50 [2] | MIC50 (Trichosporon inkin) | MIC50 [3] | MIC50 (Pichia norvegensis) | MIC50 ([Candida] zeylanoides) | MIC50 ([Candida] inconspicua) | MIC50 (Exophiala jeanselmei) | MIC50 (Wickerhamomyces anomalus) | MIC50 (Candida metapsilosis) | MIC50 (Scytalidium hyalinum)
2 µg/mL: MIC90 (Geotrichum candidum) | MIC90 (Saccharomyces cerevisiae)
0.06 µg/mL: MIC90 (Kluyveromyces marxianus) | MIC90 (Candida tropicalis)
0.03 µg/mL: MIC90 (Candida albicans)
1 µg/mL: MIC50 (Lichtheimia corymbifera) | MIC90 (Nakaseomyces glabratus)
0.25 µg/mL: MIC50 (Aspergillus fumigatus) | MIC90 (Trichosporon inkin) | MIC50 [4] | MIC50 (Nakaseomyces glabratus)

CC[C@@H]([C@H](C)O)n1ncn(-c2ccc(N3CCN(c4ccc(OC[C@@H]5CO[C@@](Cn6cncn6)(c6ccc(F)cc6F)C5)cc4)CC3)cc2)c1=O [POSACONAZOLE]
0.03 µg/mL: MIC50 (Torulaspora delbrueckii) | MIC50 (Candida orthopsilosis) | MIC50 [1] | MIC50 (Pichia norvegensis) | MIC50 ([Candida] zeylanoides) | MIC50 ([Candida] inconspicua) | MIC50 (Kluyveromyces marxianus) | MIC50 (Wickerhamomyces anomalus) | MIC50 (Candida metapsilosis) | MIC90 (Candida tropicalis)
0.25 µg/mL: MIC50 (Ustilago) | MIC90 (Aspergillus fumigatus) | MIC50 (Yarrowia lipolytica) | MIC50 (Penicillium) | MIC50 (Trichosporon domesticum) | MIC50 (Saccharomyces cerevisiae) | MIC50 (Nakaseomyces glabratus) | MIC50 (Trichosporon jirovecii) | MIC50 (Aspergillus sydowii)
0.06 µg/mL: MIC50 (Hortaea werneckii) | MIC50 (Aspergillus fumigatus) | MIC50 (Trichosporon inkin) | MIC50 [3] | MIC50 (Exophiala jeanselmei) | MIC90 (Kluyveromyces marxianus) | MIC50 (Scytalidium hyalinum)
0.02 µg/mL: MIC50 (Candida albicans) | MIC90 (Candida albicans) | MIC50 (Candida tropicalis)
1 µg/mL: MIC90 (Nakaseomyces glabratus)
> 16 µg/mL: MIC90 (Acremonium sp.)
> 8 µg/mL: MIC50 (Fusarium proliferatum) | MIC90 (Fusarium proliferatum) | MIC90 (Ustilago) | MIC90 (Torulaspora delbrueckii) | MIC90 (Candida orthopsilosis) | MIC90 (Aspergillus sclerotiorum) | MIC90 (Hortaea werneckii) | MIC90 (Aspergillus glaucus) | MIC90 (Lichtheimia corymbifera) | MIC90 [1] | MIC50 (Lomentospora prolificans) | MIC90 (Lomentospora prolificans) | MIC90 [3] | MIC90 (Pichia norvegensis) | MIC90 [4] | MIC90 (Trichosporon domesticum) | MIC90 (Rhizopus arrhizus) | MIC90 ([Candida] zeylanoides) | MIC90 ([Candida] inconspicua) | MIC90 (Exophiala jeanselmei) | MIC90 (Trichosporon jirovecii) | MIC90 (Wickerhamomyces anomalus) | MIC90 (Candida metapsilosis) | MIC90 (Trichoderma) | MIC90 (Aspergillus ochraceus) | MIC90 (Scytalidium hyalinum) | MIC90 [5] | MIC90 (Phialemonium curvatum)
0.12 µg/mL: MIC50 (Aspergillus sclerotiorum) | MIC50 (Aspergillus glaucus) | MIC50 [2] | MIC90 (Trichosporon inkin) | MIC50 [4] | MIC50 (Aspergillus ochraceus)
4 µg/mL: MIC90 (Penicillium) | MIC50 (Trichoderma) | MIC50 [5] | MIC50 (Phialemonium curvatum)
0.5 µg/mL: MIC50 (Geotrichum candidum) | MIC90 (Geotrichum candidum) | MIC50 (Lichtheimia corymbifera) | MIC90 [2] | MIC90 (Saccharomyces cerevisiae) | MIC90 (Aspergillus sydowii)
2 µg/mL: MIC90 (Yarrowia lipolytica) | MIC50 (Rhizopus arrhizus)
8 µg/mL: MIC50 (Acremonium sp.)
